Source: paper PMC11382121 (Molecular Metabolism, 2024)

What was measured:
humans = conditions: exposure levels capable of fully blocking the GIPR; cited from earlier work
[1] = system: HFD-induced obese cynomolgus monkeys; assay: Efficacy study in obese non-human primates; assay type: in vivo, M. fascicularis; conditions: 42-day daily SC treatment
[2] = Pharmacokinetics in Göttingen minipigs; assay type: in vivo; conditions: female, minipig, plasma, sc, 3 nmol/kg
How it was run: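 Two female Göttingen minipigs (30–35 kg) per test compound, each given a single SC dose of 3 nmol/kg (0.04 mL/kg) in the inguinal fold or behind the ear. Up to 10 blood samples were drawn via an ear-vein central venous catheter to 129 h into chilled EDTA tubes. Plasma (2000 RCF, 15 min, 4 °C) was frozen and assayed by LC-MS/MS. Half-life came from a one-phase exponential decay fit.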

In the case of `CC[C@H](C)[C@H](NC(=O)[C@H](CO)NC(=O)[C@H](Cc1ccc(O)cc1)NC(=O)[C@H](CC(=O)O)NC(=O)[C@H](CO)NC(=O)[C@@H](NC(=O)[C@H](Cc1ccccc1)NC(=O)[C@@H](NC(=O)CNC(=O)[C@@H](N)CCC(=O)O)[C@@H](C)O)[C@@H](C)CC)C(=O)N[C@@H](C)C(=O)N[C@@H](CCSC)C(=O)N[C@@H](CC(=O)O)C(=O)N[C@@H](CCCCN)C(=O)N[C@H](C(=O)N[C@@H](Cc1c[nH]cn1)C(=O)N[C@@H](CCC(N)=O)C(=O)N[C@@H](CCC(N)=O)C(=O)N[C@@H](CC(=O)O)C(=O)N[C@@H](Cc1ccccc1)C(=O)N[C@H](C(=O)N[C@@H](CC(N)=O)C(=O)N[C@@H](Cc1c[nH]c2ccccc12)C(=O)N[C@@H](CC(C)C)C(=O)N[C@@H](CC(C)C)C(=O)N[C@@H](C)C(=O)N[C@@H](CCC(N)=O)C(=O)N[C@@H](CCCCN)C(N)=O)C(C)C)[C@@H](C)CC` [GIP(3–30)NH2], the “nausea, comfort or other side effects” value (humans) is given as “no alterations in nausea, comfort, or any other side effects”.
In the case of `CCCCCCCCCCCCCCCC(=O)N[C@@H](CCC(=O)NCCCC[C@H](NC(=O)[C@H](C)NC(=O)[C@H](C)NC(=O)[C@H](CCC(N)=O)NC(=O)CNC(=O)[C@H](CCC(=O)O)NC(=O)[C@H](CC(C)C)NC(=O)[C@H](Cc1ccc(O)cc1)NC(=O)[C@H](CO)NC(=O)[C@H](CO)NC(=O)[C@@H](NC(=O)[C@H](CC(=O)O)NC(=O)[C@H](CO)NC(=O)[C@@H](NC(=O)[C@H](Cc1ccccc1)NC(=O)[C@@H](NC(=O)CNC(=O)[C@H](CCC(=O)O)NC(=O)[C@H](C)NC(=O)[C@@H](N)Cc1cnc[nH]1)[C@@H](C)O)[C@@H](C)O)C(C)C)C(=O)N[C@@H](CCC(=O)O)C(=O)N[C@@H](Cc1ccccc1)C(=O)N[C@H](C(=O)N[C@@H](C)C(=O)N[C@@H](Cc1c[nH]c2ccccc12)C(=O)N[C@@H](CC(C)C)C(=O)N[C@H](C(=O)N[C@@H](CCCNC(=N)N)C(=O)NCC(=O)N[C@@H](CCCNC(=N)N)C(=O)NCC(=O)O)C(C)C)[C@@H](C)CC)C(=O)O` [Liraglutide], the “tolerability / side effects” value [1] is reported as “one NHP in the liraglutide monotreatment group that stopped eating and drinking”.
In the case of `CC[C@H](C)[C@H](NC(=O)[C@H](CC(C)C)NC(=O)[C@H](Cc1c[nH]c2ccccc12)NC(=O)[C@H](CCC(N)=O)NC(=O)[C@@H](NC(=O)[C@H](Cc1ccccc1)NC(=O)[C@H](C)NC(=O)[C@H](CCCCNC(=O)COCCOCCNC(=O)COCCOCCNC(=O)CC[C@H](NC(=O)CCCCCCCCCCCCCCCCCCC(=O)O)C(=O)O)NC(=O)[C@H](CCC(N)=O)NC(=O)[C@H](C)NC(=O)[C@@H](NC(=O)[C@H](CCCCN)NC(=O)[C@H](CC(=O)O)NC(=O)[C@H](CC(C)C)NC(=O)C(C)(C)NC(=O)[C@@H](NC(=O)[C@H](CO)NC(=O)[C@H](Cc1ccc(O)cc1)NC(=O)[C@H](CC(=O)O)NC(=O)[C@H](CO)NC(=O)[C@@H](NC(=O)[C@H](Cc1ccccc1)NC(=O)[C@@H](NC(=O)CNC(=O)[C@H](CCC(=O)O)NC(=O)C(C)(C)NC(=O)[C@@H](N)Cc1ccc(O)cc1)[C@@H](C)O)[C@@H](C)O)[C@@H](C)CC)[C@@H](C)CC)C(C)C)C(=O)N[C@@H](C)C(=O)NCC(=O)NCC(=O)N1CCC[C@H]1C(=O)N[C@@H](CO)C(=O)N[C@@H](CO)C(=O)NCC(=O)N[C@@H](C)C(=O)N1CCC[C@H]1C(=O)N1CCC[C@H]1C(=O)N1CCC[C@H]1C(=O)N[C@@H](CO)C(N)=O` [Tirzepatide], the AUC(0-inf) [2] is reported as 4.12 µM·h and the half-life [2] is reported as 83 h.
